Measurements from different studies.
Each line is one published result; the experiments were not run side by side.
Target: Dual specificity protein kinase CLK1 (CLK1, Homo sapiens, UniProt P49759)
Method: competition with immobilised ligand

SMILES	effect on	concentration	remaining binding
COc1cc(-c2cn(C3CCc4ccccc4N(CC(F)(F)F)C3=O)nn2)ccc1-n1ccc(C)n1 (centres unmarked)	cell-free assay	1 µM	87%
O=C(NCC1CCOCC1)c1n[nH]cc1NC(=O)c1c(F)cccc1F	binding	1 µM	30%
O=S(=O)(NC1CCC(c2cc(F)ccc2F)(S(=O)(=O)c2ccc(Cl)cc2)CC1)C(F)(F)F (centres unmarked)	cell-free assay	1 µM	78%
COc1ncc2cc3ccccc3nc2c1C#N	cell-free assay	5 µM	98%
CCN1CCN(Cc2ccc(C(=O)Nc3ccc(C)c(Oc4ccc5c(c4)CC(=O)N5)c3)cc2C(F)(F)F)CC1	binding	1 µM	100%
C[C@@H](c1ccc(-n2cnc3c(N)ncnc32)cc1)N1CCc2nn(C)c(Cc3ccccc3)c2C1=O	binding	0.1 µM	67%
COc1cnc(Nc2cccc(S(N)(=O)=O)c2)nc1N1CCN(c2ccccc2)C(=O)C1	binding	1 µM	100%
O=C(NCCCN1CCOCC1)c1ccc(Nc2ncc(Cl)c(-c3ccc(Cl)s3)n2)cc1	binding	1 µM	3.6%
CN([C@@H]1CCc2c(CC(=O)O)c3cc(S(C)(=O)=O)ccc3n2C1)S(=O)(=O)c1ccc(F)cc1	cell-free assay	1 µM	100%
COc1cnc(Nc2cccc(S(N)(=O)=O)c2)nc1N1CCN(c2ccccc2)CC1	binding	1 µM	96%
O=C(NCCCN1CCOCC1)c1ccc(Nc2nccc(-c3cc4ccccc4s3)n2)cc1	binding	1 µM	12%
FC(F)(F)Oc1cccc(-c2cnc3ccc(-c4ccncc4)nn23)c1	cell-free assay	5 µM	0.7%
Cc1cnc(Nc2ccc(C(=O)N3CCC(N4CCCC4)CC3)cc2)nc1-c1cc2ccccc2s1	binding	1 µM	8.3%
Cc1c(C(=O)O)cc(-c2ccc(C3CCNCC3)cc2)c2ccc(-c3ccc(C(F)(F)F)cc3)cc12	binding	1 µM	100%
